Test results reported in ChEMBL document CHEMBL1137433, “Synthesis and antibacterial evaluation of ureides of Baylis-Hillman derivatives” (2006).

Columns and labels:
Type in all cases: functional
Staphylococcus aureus = test: Antibacterial activity against Staphylococcus aureus
In short: (§1)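 Broth microdilution MIC in Mueller Hinton broth, 96-well plates. Strains from departmental collection, kept on nutrient agar slants at 37 °C, purity checked before testing. Starting inoculum 1–5 · 10³ cells/ml. Plates incubated 24 h at 37 °C in a moist chamber, then absorbance read at 492 nm. MIC taken as 90% growth inhibition relative to growth control.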

Enterococcus faecalis = test: Antibacterial activity against Streptococcus faecalis; in short: as §1
Klebsiella pneumoniae = test: Antibacterial activity against Klebsiella pneumoniae; in short: as §1
Escherichia coli = test: Antibacterial activity against Escherichia coli; in short: as §1
Pseudomonas aeruginosa = test: Antibacterial activity against Pseudomonas aeruginosa; in short: as §1

Measured: MIC

N#C/C(=C/c1ccccc1)CNC(=S)Nc1ccccc1
50 µg/mL: Staphylococcus aureus | Enterococcus faecalis | Klebsiella pneumoniae | Escherichia coli | Pseudomonas aeruginosa
